RanGTP-Imp inh = inhibitors of RanGTP-importin-beta interaction, primary screen, biochemical, FRET, CFP-Ran, YFP-importin-beta, homogeneous; inhibition, % (concentration not given with the values); 300,000 tested, 1.1% active; cell-free CFP-Ran/YFP-importin-beta FRET ratio;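 active means more than half of the replicate wells show a fall in the fluorescence ratio signal beyond about 16%, limit read from the data, passing the limit was not always enough; inconclusive means exactly half of the replicate wells pass the set limit; inactive means fewer than half of replicates pass the limit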;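 further: 0% = DMSO wells and 100% = Ran loaded with GDP instead of GTP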
Runt-CBFb FRET = blocks binding of human RUNX1 Runt domain to CBFb. Q01196+Q13951. Cerulean-Runt/Venus-CBFb FRET ratio 530/480, 1 h. inhibition, % at 20 µM. 220,000 tested, 0.46% active;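 active means inhibition over about 50% at 20 µM in the single-dose screen, limit read from the data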;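 further: 0% = DMSO wells and 100% = excess unlabeled CBFb competitor control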
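test system = Cerulean-tagged RUNX1 Runt domain (FRET donor) fusion protein | reagent = Venus-CBFb binding partner, 100 nM | incubation = protein complex preformed 1 h, compound exposure 1 h, room temperature, dark | detection = FRET fluorescence | read-out basis = loss of energy transfer signal | controls = 5 µM unlabeled CBFb as full-inhibition high control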
Hck-Nef inh = inhibitors of human Hck kinase activated by Nef; AID 463187; 220,000 tested, 0.68% active; inhibition, % at 20 µM; P08631; Recombinant Hck-YEEI plus Nef, Z-Lyte FRET kinase assay;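 active means Hck-Nef kinase inhibition above about 50%, limit read from the data; inactive means inhibition below that limit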;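 further: 0% = DMSO with Hck plus Nef and 100% = Hck alone without Nef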
Target sequence (P08631 whole entry, looked up): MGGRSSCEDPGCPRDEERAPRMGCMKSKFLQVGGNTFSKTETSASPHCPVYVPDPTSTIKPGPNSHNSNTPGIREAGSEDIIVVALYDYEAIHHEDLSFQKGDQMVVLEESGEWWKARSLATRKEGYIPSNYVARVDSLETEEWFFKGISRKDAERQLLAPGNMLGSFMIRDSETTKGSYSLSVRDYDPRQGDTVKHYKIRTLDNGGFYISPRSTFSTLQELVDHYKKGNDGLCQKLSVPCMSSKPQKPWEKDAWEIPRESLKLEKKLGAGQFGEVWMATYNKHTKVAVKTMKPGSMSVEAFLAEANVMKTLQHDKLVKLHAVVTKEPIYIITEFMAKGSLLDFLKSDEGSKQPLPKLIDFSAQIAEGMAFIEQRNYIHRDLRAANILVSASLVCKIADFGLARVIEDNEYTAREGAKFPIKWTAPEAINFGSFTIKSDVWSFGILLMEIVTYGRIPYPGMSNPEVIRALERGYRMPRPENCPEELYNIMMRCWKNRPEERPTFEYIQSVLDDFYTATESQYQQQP
Runt-SMMHC FRET = inhibitors of human RUNX1 Runt domain binding to CBFb-SMMHC; Q01196+Q13951; Cerulean-Runt/Venus-CBFb-SMMHC FRET ratio 530/480, 1 h; inhibition, % at 20 µM; 220,000 tested, 0.74% active; AID 1434;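 active means mean inhibition across duplicate retests at 20 µM reaching about 50%, limit read from the data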;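 further: 0% = DMSO wells and 100% = wells with excess untagged CBFb-SMMHC; inhibitors lower the FRET ratio by blocking Runt binding to CBFb-SMMHC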
CaV13 ICDI inh = Primary screen for inhibitors of IQ motif and Ca2+-dependent inactivation inhibitor domain binding in CACNA1D, Förster resonance energy transfer in living cells, …; HEK cells, CFP/YFP FRET ICDI-IQ, plate reader, 10 min; percent FRET-ratio fall versus neutral wells; inhibition, % at 12.3 µM; 340,000 tested, 0.098% active;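 active means mean replicate inhibition of at least 30% and at least 1% of replicates passing that level; inconclusive means only one of the two criteria is met; inactive means neither criterion is met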;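 further: 0% = median of the neutral control wells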
* marks the source's active call; other numbers are inactive results; ? = inconclusive; . = not tested or not shown; + = active, no number. Hits are enriched below; roughly 1.5% of the tested compounds scored in any of these assays.

SMILES	RanGTP-Imp inh	Runt-CBFb FRET	Hck-Nef inh	Runt-SMMHC FRET	CaV13 ICDI inh
N#Cc1cc2c(=O)n3ccccc3nc2n(-c2ccc(Cl)cc2)c1=O	.	47	173*	90*	-4
COc1ccc(CNC(=O)COc2ccc([N+](=O)[O-])cc2)cc1	37*	0	2	-2	-4
COC(=O)c1cc2c(=O)n3ccccc3nc2n(Cc2cccnc2)c1=N	0	.	47	.	.
CC(=O)Nc1ccc(-c2ccnc3c2CC(C(=O)NCc2cccc(Cl)c2)O3)cc1 (centres undefined)	.	.	.	.	-6
Oc1cc2c(cc1O)C1c3ccc(O)c(O)c3OCC1(O)C2 (centres undefined)	.	63*	-164	59*	.
CCn1nc(C(=O)NNC(=O)c2ccccc2)c2ccccc2c1=O	.	.	.	.	-16
Cc1ccc(SCC(=O)OCC(=O)N(CC(C)C)c2c(N)n(Cc3ccccc3)c(=O)[nH]c2=O)cc1C	3	.	.	.	-14
CCN1C[C@@H]2[C@@H]3C(=O)N(Cc4ccccc4)C(=O)[C@@H]3[C@](C)(C1=O)N2C(=O)c1ccccc1	.	.	.	.	-5
COC(=O)Cn1c(=NC(=O)c2ccc(S(=O)(=O)N3CCc4ccccc4C3)cc2)sc2cc(OC)ccc21	23*	-34	4	-25	-2
COc1ccc(C(=O)Oc2cc(N)n(S(=O)(=O)c3ccccc3)n2)cc1	-8	1	-7	3	97*
CCN1CCN(c2nc3ccccc3nc2C(C#N)S(=O)(=O)c2ccc(C)cc2)CC1 (centres undefined)	82*	1	-1	17	-5
CCCNC(=O)c1c(N)n(-c2ccc3c(c2)OCO3)c2nc3ccccc3nc12	3	5	21	6	-3
N#Cc1cc(O)c(-n2nnc3ccccc32)cc1C#N	-2	0	16	-5	-5
O=C(COC(=O)c1ccc(O)cc1)NCC1CCCO1 (centres undefined)	-1	0	22	1	-1
N=c1c(C(=O)NCCc2ccccc2)cc2c(=O)n3ccccc3nc2n1CCCN1CCOCC1	175*	.	.	.	12
COC(=O)C1=C(C)N=C2SC(C#N)=C(N)N2C1c1ccc(OCc2ccccc2)cc1 (centres undefined)	25*	-20	-2	11	.
OCCNc1nc(-c2ccccc2)c2ccccc2n1	1	10	8	10	-4
Cc1ccc(C2C3=C(CC(C)(C)CC3=O)Nc3[nH]c(=S)[nH]c(=O)c32)cc1 (centres undefined)	.	18	.	71*	-5
c1cc2ccc3ccc(CN4CCOCC4)c4ccc(c1)c2c34	45*	.	0	10	-5
CCCCn1c2nc3ccccc3nc2c2c(=O)n(-c3ccccc3)cnc21	2	-6	2	8	-5
CC1(C)CC(=O)C/C(=N/NC(=O)c2ccc(-c3ccccc3)cc2)C1	24*	-1	4	-5	-5
NCc1csc(Nc2ncccn2)n1	.	.	.	.	-8
Oc1c(N=Nc2ccccc2)sc2ccccc12	29*	-6	18	-10	-3
NC(=S)NN=Cc1cc(-c2cccc(N)c2)ccn1	.	.	.	.	-10
Cc1[nH]c2ccccc2c1/C=C/c1nc2ccccc2c(=O)n1-c1ccc([N+](=O)[O-])cc1	38*	-41	7	-128	-3
SMILES	RanGTP-Imp inh	Runt-CBFb FRET	Hck-Nef inh	Runt-SMMHC FRET	CaV13 ICDI inh
NNC(=O)c1cc2ccccc2cc1NS(=O)(=O)c1ccccc1	-3	.	.	.	-4
CCOC(=O)/C(O)=C(\C#N)c1nc2ccccc2[nH]1	5	33	-10	74*	-3
Cn1cc(C(=O)c2cccc(Cl)c2)cc1/C=N\O	-1	0	-23	-2	-9
COCCn1c(CCC(=O)O)ccc1-c1cccs1	6	31	6	55*	-5
CCc1cc(=O)oc2c(C)c(O)c(CN(C)C)cc12	38*	-43	34	62*	-3
CCCCc1cc(=O)oc2cc(C)cc(O)c12	1	.	-1	-44	.
Nc1cccc2c1C(=O)N(C(=O)/C=C/c1cccc(Br)c1)C2=O	34*	-49	-60	84*	-7
COC(=O)C1=C(CCc2ccccc2)NC(=O)NC1c1ccc([N+](=O)[O-])cc1 (centres undefined)	-1	.	.	.	-5
CCc1cc(C(=O)N2CCCC(C(=O)c3ccc(C(F)(F)F)cc3)C2)n(C)n1 (centres undefined)	?	.	.	.	-3
O=C(O)c1ccc(N/N=C/c2ccc(-c3cc(Cl)ccc3Cl)o2)cc1	83*	70*	45	80*	6
Cc1ccc(CNC(=S)Nc2ccc3c(c2)c(=O)n(C)n3Cc2cccc(C(F)(F)F)c2)cc1	.	.	.	.	-6
O=C(Nc1ccccc1C(=O)NCCCN1CCOCC1)c1ccc(F)cc1	5	.	.	.	.

Screens deposited in PubChem BioAssay by several laboratories.
